Data as given in ChEMBL document CHEMBL1799942, “Design, synthesis and antifungal activities of novel 1,2,4-triazole derivatives” (2011).
Values after ≈ are worked out from the molar mass of the structure shown.

Key:
Type in all cases: functional
[1] = Antifungal activity against Fonsecaea compacta by micro-broth dilution method
Summary of the method: (§1)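 Broth microdilution following the NCCLS yeast reference method (M27-A2), run on clinical isolates of filamentous fungi. Compounds were dissolved in DMSO, serially diluted in growth medium, inoculated and incubated at 35 °C. Growth was read at 7 days. MIC80 is the first well with about 80% less growth than the drug-free well.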

[2] = system: Candida tropicalis; test: Antifungal activity against Candida tropicalis by micro-broth dilution method
Summary of the method: (§2)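 Micro-broth dilution per NCCLS M27-A2. The C. parapsilosis strain is the ATCC 0306392 quality-control standard tested in each assay; the C. tropicalis strain is a clinical isolate. Compounds were in DMSO, serially diluted in growth medium, inoculated and incubated at 35 °C. MIC80 is the first well with about 80% growth reduction relative to the drug-free well.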

[3] = system: Cryptococcus neoformans; test: Antifungal activity against Cryptococcus neoformans ATCC BLS108 after 72 hrs by micro-broth dilution method; settings: ATCC BLS108, 72 h
Summary of the method: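 NCCLS M27-A2 microdilution on the ATCC BLS108 quality-control strain, tested in every assay. Compounds were taken up in DMSO, serially diluted in growth medium, inoculated and incubated at 35 °C. Growth was scored at 72 h. MIC80 is the first well with about 80% lower growth than the drug-free control well.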

[4] = system: Nannizzia gypsea; test: Antifungal activity against Microsporum gypseum after 7 days by micro-broth dilution method; settings: 168 h; summary of the method: as §1
[5] = system: Trichophyton rubrum; test: Antifungal activity against Trichophyton rubrum after 7 days by micro-broth dilution method; settings: 168 h; summary of the method: as §1
[6] = system: Candida parapsilosis; test: Antifungal activity against Candida parapsilosis ATCC 0306392 by micro-broth dilution method; settings: Lodderomyces parapsilosis; summary of the method: as §2
[7] = system: Candida albicans; test: Antifungal activity against Candida albicans ATCC Y0109 after 24 hrs by micro-broth dilution method; settings: ATCC Y0109, 24 h
Summary of the method: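 Micro-broth dilution per NCCLS M27-A2 on the quality-control standard strain ATCC Y0109, included in each assay. Compounds were dissolved in DMSO, serially diluted in growth medium, inoculated and incubated at 35 °C, with growth read at 24 h. MIC80 is the first well showing roughly 80% growth reduction versus the drug-free well.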

[8] = system: Aspergillus fumigatus; test: Antifungal activity against Aspergillus fumigatus after 7 days by micro-broth dilution method; settings: 168 h; summary of the method: as §1

Compound	MIC80 [1]	MIC80 [2]	MIC80 [3]	MIC80 [4]	MIC80 [5]	MIC80 [6]	MIC80 [7]	MIC80 [8]
CCCCCCCCCCCCCCCC(=O)Nc1ccc(N2CCN(CC(O)(Cn3cncn3)c3ccc(F)cc3F)CC2)cc1 (racemic)	4 µg/mL (≈ 6.13 µM)	1 µg/mL (≈ 1.53 µM)	16 µg/mL (≈ 24.5 µM)	0.25 µg/mL (≈ 0.383 µM)	0.25 µg/mL (≈ 0.383 µM)	1 µg/mL (≈ 1.53 µM)	0.25 µg/mL (≈ 0.383 µM)	> 64 µg/mL
CCCCCCCC(=O)Nc1ccc(N2CCN(CC(O)(Cn3cncn3)c3ccc(F)cc3F)CC2)cc1 (racemic)	1 µg/mL (≈ 1.85 µM)	0.0625 µg/mL (≈ 0.116 µM)	0.0625 µg/mL (≈ 0.116 µM)	0.0156 µg/mL (≈ 0.0289 µM)	0.0625 µg/mL (≈ 0.116 µM)	0.0625 µg/mL (≈ 0.116 µM)	0.0156 µg/mL (≈ 0.0289 µM)	1 µg/mL (≈ 1.85 µM)
CCC(=O)Nc1ccc(N2CCN(CC(O)(Cn3cncn3)c3ccc(F)cc3F)CC2)c(F)c1 (racemic)	1 µg/mL (≈ 2.05 µM)	0.0625 µg/mL (≈ 0.128 µM)	1 µg/mL (≈ 2.05 µM)	0.25 µg/mL (≈ 0.512 µM)	0.0625 µg/mL (≈ 0.128 µM)	0.0625 µg/mL (≈ 0.128 µM)	0.0625 µg/mL (≈ 0.128 µM)	4 µg/mL (≈ 8.19 µM)
C[C@@H](c1ncncc1F)[C@](O)(Cn1cncn1)c1ccc(F)cc1F [VORICONAZOLE]	0.0156 µg/mL (≈ 0.0447 µM)	0.25 µg/mL (≈ 0.716 µM)	0.0156 µg/mL (≈ 0.0447 µM)	0.0039 µg/mL (≈ 0.0112 µM)	0.0039 µg/mL (≈ 0.0112 µM)	1 µg/mL (≈ 2.86 µM)	0.0156 µg/mL (≈ 0.0447 µM)	> 64 µg/mL
